Source: ChEMBL document CHEMBL5724801, “EUbOPEN Chemogenomics Library - Multiplex” (2024)
Values joined by “and” are separate entries in the source; they are usually repeats but may differ in a detail not shown here. Equal entries are not always repeated.

System: HEK-293T
Experiment: Multiplex assay against HEK293T
Format: toxicity, cell-based
Settings: human
In short: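 Cells stained live at seeding with Hoechst33342, BioTracker Green Microtubule Cytoskeleton Dye, MitoTracker Red and Annexin V Alexa Fluor 680 were imaged on a CQ1 microscope at 37°C and 5% CO2 after compound addition. Their classification by CellPathfinder machine-learning gating ran from Hoechst high-intensity objects versus normal cells, to healthy, pyknosed or fragmented nuclei among normal cells, to mitotic or apoptotic among pyknosed cells. Tubulin, mitochondrial-mass and membrane-permeability phenotypes are per cents of healthy-nucleus cells.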

[1] = 12 h, 1 µM, compound concentration 1 uM
[2] = 12 h, 10 µM, compound concentration 10 uM
[3] = 24 h, 1 µM, compound concentration 1 uM
[4] = 24 h, 10 µM, compound concentration 10 uM
[5] = 48 h, 1 µM, compound concentration 1 uM
[6] = 48 h, 10 µM, compound concentration 10 uM

N#Cc1c(N)nc(SCc2csc(-c3ccc(Cl)cc3)n2)c(C#N)c1-c1ccc(OCCO)cc1 [CAPADENOSON] was tested. Which “Population Apoptotic (%)” value [1] did it give?
The value was 36% and 54%.

What about the “Population Fragmented Nuclei (%)” value [1] of the same molecule?
Its value is 6%.

What about the “Population Healthy Nuclei (%)” value [1] of the same molecule?
The value was 79% and 80%.

And the “Population Hoechst High Intensity Objects (%)” value [1]?
Its value is 8% and 4%.

And the “Population Membrane Permeable-Phenotype (%)” value [1]?
Its value is 0%.

What about the “Population Mitochondria Different-Phenotype (%)” value [1] of the same molecule?
The value was 59% and 60%.

And the “Population Mitotic Cells (%)” value [1]?
Its value is 63% and 45%.

What about the “Population Normal (%)” value [1] of the same molecule?
The value was 91% and 95%.

What about the “Population Pyknosed Nuclei (%)” value [1] of the same molecule?
The value was 13% and 12%.

What about the “Population Tubulin-Different-Phenotype (%)” value [1] of the same molecule?
Its value is 44% and 34%.

What about the “Total Cell Count” value [1] of the same molecule?
Its value is 373 and 375.

And the “Population Apoptotic (%)” value [2]?
Its value is 57% and 70%.

What about the “Population Fragmented Nuclei (%)” value [2] of the same molecule?
Its value is 7% and 6%.

What about the “Population Healthy Nuclei (%)” value [2] of the same molecule?
Its value is 75% and 73%.

What about the “Population Hoechst High Intensity Objects (%)” value [2] of the same molecule?
The value was 12% and 14%.

What about the “Population Membrane Permeable-Phenotype (%)” value [2] of the same molecule?
The value was 0% and 1%.

What about the “Population Mitochondria Different-Phenotype (%)” value [2] of the same molecule?
The value was 82% and 85%.

And the “Population Mitotic Cells (%)” value [2]?
The value was 42% and 29%.

And the “Population Normal (%)” value [2]?
Its value is 87% and 85%.

What about the “Population Pyknosed Nuclei (%)” value [2] of the same molecule?
Its value is 17% and 20%.

And the “Population Tubulin-Different-Phenotype (%)” value [2]?
Its value is 62% and 63%.

What about the “Total Cell Count” value [2] of the same molecule?
The value was 307 and 388.

What about the “Population Apoptotic (%)” value [3] of the same molecule?
Its value is 36% and 37%.

What about the “Population Fragmented Nuclei (%)” value [3] of the same molecule?
Its value is 5% and 7%.

And the “Population Healthy Nuclei (%)” value [3]?
The value was 76% and 79%.

And the “Population Hoechst High Intensity Objects (%)” value [3]?
The value was 6% and 4%.

And the “Population Membrane Permeable-Phenotype (%)” value [3]?
Its value is 2% and 0%.

And the “Population Mitochondria Different-Phenotype (%)” value [3]?
Its value is 38% and 44%.

What about the “Population Mitotic Cells (%)” value [3] of the same molecule?
Its value is 63% and 62%.

What about the “Population Normal (%)” value [3] of the same molecule?
The value was 93% and 95%.

And the “Population Pyknosed Nuclei (%)” value [3]?
The value was 17% and 12%.

What about the “Population Tubulin-Different-Phenotype (%)” value [3] of the same molecule?
Its value is 34% and 23%.

And the “Total Cell Count” value [3]?
Its value is 450 and 456.

And the “Population Apoptotic (%)” value [4]?
The value was 65% and 73%.

And the “Population Fragmented Nuclei (%)” value [4]?
The value was 8% and 4%.

And the “Population Healthy Nuclei (%)” value [4]?
Its value is 68%.

And the “Population Hoechst High Intensity Objects (%)” value [4]?
The value was 14% and 13%.

And the “Population Membrane Permeable-Phenotype (%)” value [4]?
Its value is 0%.

What about the “Population Mitochondria Different-Phenotype (%)” value [4] of the same molecule?
Its value is 94% and 89%.

And the “Population Mitotic Cells (%)” value [4]?
Its value is 34% and 26%.

What about the “Population Normal (%)” value [4] of the same molecule?
Its value is 85% and 86%.

And the “Population Pyknosed Nuclei (%)” value [4]?
Its value is 22% and 26%.

And the “Population Tubulin-Different-Phenotype (%)” value [4]?
The value was 62% and 61%.

What about the “Total Cell Count” value [4] of the same molecule?
Its value is 319 and 391.

And the “Population Apoptotic (%)” value [5]?
Its value is 31% and 32%.

What about the “Population Fragmented Nuclei (%)” value [5] of the same molecule?
Its value is 10% and 11%.

What about the “Population Healthy Nuclei (%)” value [5] of the same molecule?
Its value is 79% and 80%.

And the “Population Hoechst High Intensity Objects (%)” value [5]?
Its value is 4% and 3%.

And the “Population Membrane Permeable-Phenotype (%)” value [5]?
The value was 1% and 2%.

What about the “Population Mitochondria Different-Phenotype (%)” value [5] of the same molecule?
The value was 32% and 23%.

What about the “Population Mitotic Cells (%)” value [5] of the same molecule?
Its value is 68% and 67%.

What about the “Population Normal (%)” value [5] of the same molecule?
The value was 95% and 96%.

And the “Population Pyknosed Nuclei (%)” value [5]?
Its value is 10% and 8%.

What about the “Population Tubulin-Different-Phenotype (%)” value [5] of the same molecule?
The value was 23% and 18%.

What about the “Total Cell Count” value [5] of the same molecule?
Its value is 621 and 787.

What about the “Population Apoptotic (%)” value [6] of the same molecule?
The value was 66% and 63%.

What about the “Population Fragmented Nuclei (%)” value [6] of the same molecule?
Its value is 11% and 12%.

And the “Population Healthy Nuclei (%)” value [6]?
The value was 68% and 73%.

And the “Population Hoechst High Intensity Objects (%)” value [6]?
The value was 12% and 10%.

What about the “Population Membrane Permeable-Phenotype (%)” value [6] of the same molecule?
Its value is 0%.

And the “Population Mitochondria Different-Phenotype (%)” value [6]?
Its value is 89% and 88%.

And the “Population Mitotic Cells (%)” value [6]?
The value was 33% and 36%.

And the “Population Normal (%)” value [6]?
Its value is 87% and 89%.

And the “Population Pyknosed Nuclei (%)” value [6]?
Its value is 20% and 14%.

What about the “Population Tubulin-Different-Phenotype (%)” value [6] of the same molecule?
The value was 67% and 64%.

What about the “Total Cell Count” value [6] of the same molecule?
Its value is 406 and 423.

How did the “Population Apoptotic (%)” value [1] turn out when CCn1cnc2c(-c3ccc(F)c(-c4ccc(S(=O)(=O)CC)cc4OC)c3)cnnc21 [DARIGABAT] was run?
Its value is 11.84% and 26.37%.

And the “Population Fragmented Nuclei (%)” value [1]?
The value was 2.08% and 6.03%.

And the “Population Healthy Nuclei (%)” value [1]?
The value was 45.14% and 15.52%.

And the “Population Hoechst High Intensity Objects (%)” value [1]?
Its value is 0.69% and 0%.

What about the “Population Membrane Permeable-Phenotype (%)” value [1] of the same molecule?
Its value is 1.54% and 0%.

And the “Population Mitochondria Different-Phenotype (%)” value [1]?
The value was 30.77% and 11.11%.

And the “Population Mitotic Cells (%)” value [1]?
Its value is 88.16% and 73.63%.

What about the “Population Normal (%)” value [1] of the same molecule?
The value was 99.31% and 100%.

And the “Population Pyknosed Nuclei (%)” value [1]?
Its value is 52.78% and 78.45%.

And the “Population Tubulin-Different-Phenotype (%)” value [1]?
Its value is 7.69% and 16.67%.

And the “Total Cell Count” value [1]?
Its value is 290 and 116.

And the “Population Apoptotic (%)” value [2]?
Its value is 21.29% and 10%.

What about the “Population Fragmented Nuclei (%)” value [2] of the same molecule?
Its value is 1.32% and 0.75%.

And the “Population Hoechst High Intensity Objects (%)” value [2]?
Its value is 0.44% and 0%.

And the “Population Membrane Permeable-Phenotype (%)” value [2]?
Its value is 0%.

What about the “Population Mitochondria Different-Phenotype (%)” value [2] of the same molecule?
Its value is 28.57% and 46.15%.

What about the “Population Mitotic Cells (%)” value [2] of the same molecule?
The value was 78.71% and 90%.

And the “Population Normal (%)” value [2]?
Its value is 99.56% and 100%.

And the “Population Pyknosed Nuclei (%)” value [2]?
The value was 67.98% and 89.55%.

And the “Population Tubulin-Different-Phenotype (%)” value [2]?
The value was 40% and 69.23%.

And the “Total Cell Count” value [2]?
Its value is 229 and 134.

What about the “Population Apoptotic (%)” value [3] of the same molecule?
Its value is 18.67% and 32.22%.

And the “Population Fragmented Nuclei (%)” value [3]?
Its value is 2.2% and 5.36%.

And the “Population Hoechst High Intensity Objects (%)” value [3]?
The value was 0.22% and 1.75%.

And the “Population Membrane Permeable-Phenotype (%)” value [3]?
Its value is 1.8% and 0%.

What about the “Population Mitochondria Different-Phenotype (%)” value [3] of the same molecule?
The value was 24.46% and 31.25%.

What about the “Population Mitotic Cells (%)” value [3] of the same molecule?
Its value is 81.33% and 67.78%.

What about the “Population Normal (%)” value [3] of the same molecule?
The value was 99.78% and 98.25%.

And the “Population Pyknosed Nuclei (%)” value [3]?
Its value is 36.56% and 80.36%.

And the “Population Tubulin-Different-Phenotype (%)” value [3]?
The value was 17.63% and 6.25%.

What about the “Population Apoptotic (%)” value [4] of the same molecule?
Its value is 40.69% and 29.17%.

And the “Population Fragmented Nuclei (%)” value [4]?
Its value is 0.43% and 1.46%.

And the “Population Hoechst High Intensity Objects (%)” value [4]?
Its value is 0.86% and 0%.

And the “Population Membrane Permeable-Phenotype (%)” value [4]?
Its value is 0% and 6.67%.

And the “Population Mitochondria Different-Phenotype (%)” value [4]?
The value was 61.9% and 46.67%.

What about the “Population Mitotic Cells (%)” value [4] of the same molecule?
The value was 59.31% and 70.83%.

And the “Population Normal (%)” value [4]?
The value was 99.14% and 100%.

What about the “Population Pyknosed Nuclei (%)” value [4] of the same molecule?
Its value is 63.04% and 87.59%.

And the “Total Cell Count” value [4]?
The value was 232 and 137.

What about the “Population Apoptotic (%)” value [5] of the same molecule?
Its value is 12.68% and 27.16%.

What about the “Population Fragmented Nuclei (%)” value [5] of the same molecule?
The value was 3.42% and 2.05%.

And the “Population Healthy Nuclei (%)” value [5]?
Its value is 77.19% and 42.47%.

And the “Population Hoechst High Intensity Objects (%)” value [5]?
Its value is 0%.

And the “Population Membrane Permeable-Phenotype (%)” value [5]?
The value was 3.54% and 1.61%.

And the “Population Mitochondria Different-Phenotype (%)” value [5]?
The value was 36.28% and 61.29%.

What about the “Population Mitotic Cells (%)” value [5] of the same molecule?
Its value is 87.32% and 72.84%.

What about the “Population Normal (%)” value [5] of the same molecule?
The value was 100%.

And the “Population Pyknosed Nuclei (%)” value [5]?
The value was 19.4% and 55.48%.

What about the “Population Apoptotic (%)” value [6] of the same molecule?
The value was 55.34% and 39.62%.

And the “Population Fragmented Nuclei (%)” value [6]?
The value was 1.71% and 3.1%.

What about the “Population Hoechst High Intensity Objects (%)” value [6] of the same molecule?
Its value is 0.34% and 0%.

What about the “Population Membrane Permeable-Phenotype (%)” value [6] of the same molecule?
The value was 1.08% and 0%.

And the “Population Mitochondria Different-Phenotype (%)” value [6]?
Its value is 92.97% and 73.68%.

And the “Population Mitotic Cells (%)” value [6]?
The value was 44.66% and 60.38%.

And the “Population Normal (%)” value [6]?
Its value is 99.66% and 100%.

And the “Population Pyknosed Nuclei (%)” value [6]?
Its value is 35.15% and 82.17%.

What about the “Total Cell Count” value [6] of the same molecule?
The value was 294 and 129.
